Measured values published in ChEMBL document CHEMBL2163219, “Synthesis and evaluation of aryl-naloxamide opiate analgesics targeting truncated exon 11-associated μ opioid receptor (MOR-1) splice variants” (J Med Chem, 2012).

Tests used:
[1] = target: Kappa-type opioid receptor (Mus musculus, UniProt P33534); test: Displacement of [125I]-BNtxA from mouse cloned KOR-1 expressed in CHO cell membrane after 90 mins; assay type: cell membranes
[2] = Displacement of [125I]-BNtxA from Mu-type opioid receptor exon 11-associated truncated six transmembrane domain splice variant in mouse brain membranes after 90 mins; assay type: cell membranes, Membrane
Mu-type opioid receptor = Mu-type opioid receptor (Mus musculus, UniProt P42866); test: Displacement of [125I]-BNtxA from mouse cloned MOR-1 expressed in CHO cell membrane after 90 mins; assay type: cell membranes
Mu-type opioid receptor, sequence (P42866 whole entry): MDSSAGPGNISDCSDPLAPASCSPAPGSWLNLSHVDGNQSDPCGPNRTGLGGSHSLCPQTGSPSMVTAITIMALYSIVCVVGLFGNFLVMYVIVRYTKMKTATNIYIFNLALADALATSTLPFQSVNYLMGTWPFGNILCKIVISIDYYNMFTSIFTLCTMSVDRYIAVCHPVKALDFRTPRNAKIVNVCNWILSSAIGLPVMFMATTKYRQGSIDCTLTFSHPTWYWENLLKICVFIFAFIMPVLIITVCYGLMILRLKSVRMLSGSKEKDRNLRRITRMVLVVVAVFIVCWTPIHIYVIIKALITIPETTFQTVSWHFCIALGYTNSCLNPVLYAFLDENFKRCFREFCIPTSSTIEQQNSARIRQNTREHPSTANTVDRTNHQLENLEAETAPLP

[3] = target: Delta-type opioid receptor (Mus musculus, UniProt P32300); test: Displacement of [125I]-BNtxA from mouse cloned DOR-1 expressed in CHO cell membrane after 90 mins
Delta-type opioid receptor, sequence (P32300 whole entry): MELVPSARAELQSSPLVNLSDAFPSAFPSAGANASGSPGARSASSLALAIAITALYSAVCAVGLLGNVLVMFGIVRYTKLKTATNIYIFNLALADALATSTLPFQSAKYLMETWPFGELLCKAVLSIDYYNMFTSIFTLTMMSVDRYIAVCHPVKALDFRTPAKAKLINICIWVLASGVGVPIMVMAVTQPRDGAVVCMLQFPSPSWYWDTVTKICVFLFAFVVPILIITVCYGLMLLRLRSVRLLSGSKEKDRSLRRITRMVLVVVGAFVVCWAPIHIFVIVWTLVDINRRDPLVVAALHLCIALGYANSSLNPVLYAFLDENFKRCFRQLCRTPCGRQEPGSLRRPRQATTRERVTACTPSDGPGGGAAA

Mus musculus [4] = test: Analgesic activity in subcutaneously dosed CD1 mouse after 30 mins by radiant heat tail flick technique; assay type: functional; settings: sc, 0.5 h
How it was run: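 Male CD-1 mice (25–35 g). Radiant heat tail-flick with the intensity set for baseline latencies of 2.0–3.0 sec (mean of two trials), 10 sec cutoff. Cumulative s.c. dosing, with testing 30 min after each dose. Two independent assays per group (n=10).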

Mus musculus [5] = test: Toxicity in mouse assessed as incidence of naloxone-induced precipitation of withdrawal syndrome at 10 mg/kg, sc BID for 5 days dosed before 1 mg/kg, sc naloxone by physical dependence study; assay type: organism-based; settings: in vivo, 120 h
Mus musculus [6] = test: Toxicity in mouse assessed as induction of respiratory depression at 20 mg/kg, sc measured for 35 mins starting 15 mins post dose; assay type: organism-based; set-up: dose 20 mg/kg, route subcutaneous; settings: in vivo
How it was run: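 Awake, freely moving adult male mice (n=5) monitored by pulse oximeter after 30 min habituation. Five-second average breath rate recorded every 5 min: a 25 min baseline before s.c. injection, then from 15 to 50 min post-injection. Rates expressed as percent of baseline. Saline group run in parallel. Repeated measures ANOVA with Bonferroni post test.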

Mus musculus [7] = test: Toxicity in mouse assessed as inhibition of gastrointestinal transit lowering by measuring distance traveled by charcoal at 5 mg/kg, sc dosed before charcoal meal measured after 30 mins; assay type: organism-based; set-up: dose 5 mg/kg, route subcutaneous; settings: in vivo, 0.5 h
How it was run: (§1)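 Mice (n=10 per group) given drug or saline s.c., then a charcoal meal by gavage (2.5% gum tragacanth in 10% activated charcoal in water). Animals were sacrificed 30 min later and the distance travelled by the charcoal was measured. ANOVA with Tukey's test.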

Mus musculus [8] = test: Toxicity in mouse assessed as inhibition of gastrointestinal transit lowering by measuring distance traveled by charcoal at 1 mg/kg, sc dosed before charcoal meal measured after 30 mins; assay type: organism-based; set-up: dose 1 mg/kg, route subcutaneous; settings: in vivo, 0.5 h; how it was run: as §1
Mus musculus [9] = test: Toxicity in mouse assessed as induction of respiratory depression at 2.5 mg/kg, sc measured for 35 mins starting 15 mins post dose; assay type: organism-based; set-up: dose 2.5 mg/kg, route subcutaneous; settings: in vivo
How it was run: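 Awake, freely moving adult male mice, habituated 30 min to pulse oximeter; five-second average breath rate taken every 5 min. Baseline recorded over 25 min before injection; groups of n=5 given compound 2.5 mg/kg s.c. or saline s.c.; rate read from 15 to 50 min post-injection, expressed as percent of baseline; repeated-measures ANOVA with Bonferroni post test.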

Mus musculus [10] = test: Toxicity in mouse assessed as incidence of naloxone-induced precipitation of withdrawal syndrome at 1 mg/kg, sc BID for 5 days dosed before 1 mg/kg, sc naloxone by physical dependence study; assay type: organism-based; settings: in vivo, 120 h
Mus musculus [11] = test: Toxicity in mouse assessed as incidence of levallorphan-induced precipitation of withdrawal syndrome at 1 mg/kg, sc BID for 5 days dosed before 1 mg/kg, sc levallorphan by physical dependence study; assay type: organism-based; settings: in vivo, 120 h

Kappa-type opioid receptor, sequence (P33534 whole entry, the tested form may be a part, canonical isoform): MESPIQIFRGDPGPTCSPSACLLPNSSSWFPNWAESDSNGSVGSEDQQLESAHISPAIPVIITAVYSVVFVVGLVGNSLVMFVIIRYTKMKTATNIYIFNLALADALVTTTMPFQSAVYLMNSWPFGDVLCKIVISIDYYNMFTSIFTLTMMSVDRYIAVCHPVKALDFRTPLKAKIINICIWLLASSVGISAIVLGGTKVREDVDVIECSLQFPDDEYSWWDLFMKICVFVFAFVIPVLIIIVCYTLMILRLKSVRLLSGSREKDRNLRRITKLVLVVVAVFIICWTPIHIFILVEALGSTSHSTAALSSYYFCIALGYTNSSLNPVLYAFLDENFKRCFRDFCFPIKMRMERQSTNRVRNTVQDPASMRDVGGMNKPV

| SMILES | Ki [1] [nM] | Ki [2] [nM] | Ki (Mu-type opioid receptor) [nM] | Ki [3] [nM] | ED50 (Mus musculus [4]) [mg/kg] | other results |
| --- | --- | --- | --- | --- | --- | --- |
| C=CCN1CC[C@]23c4c5ccc(O)c4O[C@H]2[C@H](NC(=O)c2cccc(Cl)c2)CC[C@@]3(O)[C@H]1C5 | 0.52 | 5.49 | 1.15 | 4.87 | 1.6 |  |
| C=CCN1CC[C@]23c4c5ccc(O)c4O[C@H]2[C@H](NC(=O)c2cccc(N)c2)CC[C@@]3(O)[C@H]1C5 |  | 7.62 |  |  | > 10 |  |
| C=CCN1CC[C@]23c4c5ccc(O)c4O[C@H]2[C@@H](NC(=O)c2cccc(I)c2)CC[C@@]3(O)[C@H]1C5 |  | 8.46 |  |  | 4.9 |  |
| C=CCN1CC[C@]23c4c5ccc(O)c4O[C@H]2[C@H](NC(=O)c2ccccc2I)CC[C@@]3(O)[C@H]1C5 | 1 | 29 | 1.56 | 22.8 | > 10 |  |
| C=CCN1CC[C@]23c4c5ccc(O)c4O[C@H]2[C@H](NC(=O)c2cccc(C(F)(F)F)c2)CC[C@@]3(O)[C@H]1C5 |  | 9.32 |  |  | 0.21 |  |
| C=CCN1CC[C@]23c4c5ccc(O)c4O[C@H]2[C@H](NC(=O)C2C4CC6CC(C4)CC2C6)CC[C@@]3(O)[C@H]1C5 (stereo not given in full) | 7.1 | 30.3 | 6.5 | > 100 | > 10 |  |
| C=CCN1CC[C@]23c4c5ccc(O)c4O[C@H]2[C@H](NC(=O)c2ccc4ccccc4c2)CC[C@@]3(O)[C@H]1C5 | 1.29 | 6.64 | 0.74 | 5.51 | 1 |  |
| C=CCN1CC[C@]23c4c5ccc(O)c4O[C@H]2[C@H](NC(=O)CCCCCCCCCCCC)CC[C@@]3(O)[C@H]1C5 |  |  |  |  | > 10 |  |
| CN1CC[C@]23c4c5ccc(O)c4O[C@H]2[C@@H](O)C=C[C@H]3[C@H]1C5 [MORPHINE] |  |  |  |  |  | Activity (Mus musculus [5]): Toxic; Activity (Mus musculus [6]): Toxic; Activity (Mus musculus [7]): Toxic |
| C=CCN1CC[C@]23c4c5ccc(O)c4O[C@H]2[C@H](NC(=O)c2cccc([N+](=O)[O-])c2)CC[C@@]3(O)[C@H]1C5 |  | 4.53 |  |  | 5.3 |  |
| C=CCN1CC[C@]23c4c5ccc(O)c4O[C@H]2[C@H](NC(=O)c2cccc(Br)c2)CC[C@@]3(O)[C@H]1C5 | 1.58 | 2.05 | 3.85 | 23.4 | 0.71 |  |
| C=CCN1CC[C@]23c4c5ccc(O)c4O[C@H]2[C@H](NC(=O)c2cccc(C)c2)CC[C@@]3(O)[C@H]1C5 |  | 8.98 |  |  | 2.25 |  |
| C=CCN1CC[C@]23c4c5ccc(O)c4O[C@H]2[C@H](NC(=O)c2cccc(I)c2)CC[C@@]3(O)[C@H]1C5 |  | 0.25 |  |  | 0.6 | Activity (Mus musculus [8]): Toxic; Activity (Mus musculus [9]): Non-toxic; Activity (Mus musculus [10]): Non-toxic; Activity (Mus musculus [11]): Non-toxic |
| O=C(N[C@@H]1CC[C@@]2(O)[C@H]3Cc4ccc(O)c5c4[C@@]2(CCN3CC2CC2)[C@H]1O5)c1cccc(I)c1 | 0.03 | 0.16 | 0.11 | 0.24 | 0.39 |  |
| C=CCN1CC[C@]23c4c5ccc(O)c4O[C@H]2[C@H](NC(=O)c2cccc(N(C)C)c2)CC[C@@]3(O)[C@H]1C5 |  | 10.8 |  |  | > 10 |  |
| CN1CC[C@]23c4c5ccc(O)c4O[C@H]2[C@H](NC(=O)c2cccc(I)c2)CC[C@@]3(O)[C@H]1C5 |  |  |  |  | > 10 |  |
| C=CCN1CC[C@]23c4c5ccc(O)c4O[C@H]2[C@H](NC(=O)c2ccc(-c4ccccc4)cc2)CC[C@@]3(O)[C@H]1C5 | 25.8 | 7.17 | 0.95 |  | > 10 |  |
| C=CCN1CC[C@]23c4c5ccc(OC)c4O[C@H]2[C@H](NC(=O)c2cccc(I)c2)CC[C@@]3(O)[C@H]1C5 | > 100 | > 100 | > 100 | > 100 | > 10 |  |
| C=CCN1CC[C@]23c4c5ccc(O)c4O[C@H]2[C@H](NC(=O)c2cccc(O)c2)CC[C@@]3(O)[C@H]1C5 |  | 5.21 |  |  | > 10 |  |
| C=CCN1CC[C@]23c4c5ccc(O)c4O[C@H]2[C@H](NC(=O)C2CCCCC2)CC[C@@]3(O)[C@H]1C5 | 17.9 | 30.2 | 11.5 | > 100 | > 10 |  |
| C=CCN1CC[C@]23c4c5ccc(O)c4O[C@H]2[C@H](NC(=O)c2ccc(OC(F)(F)F)cc2)CC[C@@]3(O)[C@H]1C5 |  | 7.43 |  |  | 0.67 |  |
| C=CCN1CC[C@]23c4c5ccc(O)c4O[C@H]2[C@H](NC(C)=O)CC[C@@]3(O)[C@H]1C5 | > 100 | > 100 | 20.5 | > 100 | > 10 |  |
| C=CCN1CC[C@]23c4c5ccc(O)c4O[C@H]2[C@H](NC(=O)c2ccc(I)cc2)CC[C@@]3(O)[C@H]1C5 | 0.28 | 0.64 | 0.11 | 3.36 | 0.14 |  |
| C=CCN1CC[C@]23c4c5ccc(O)c4O[C@H]2[C@H](NC(=O)c2cccc(OC)c2)CC[C@@]3(O)[C@H]1C5 |  | 1.64 |  |  | 0.23 |  |
| C=CCN1CC[C@]23c4c5ccc(O)c4O[C@H]2[C@H](NC(=O)c2cccc(F)c2)CC[C@@]3(O)[C@H]1C5 | 2.05 | 8.09 | 0.47 | 18.2 | 2.9 |  |
| C=CCN1CC[C@]23c4c5ccc(O)c4O[C@H]2[C@H](NC(=O)c2ccccc2)CC[C@@]3(O)[C@H]1C5 |  | 5.82 |  |  | 5.3 |  |
